# Measurements: ChEMBL document CHEMBL1782004, “Pyrimidine nucleotides with 4-alkyloxyimino and terminal tetraphosphate δ-ester modifications as selective agonists of the P2Y(4) receptor” (J Med Chem, 2011)
# Active and inactive are the calls of the source. No cut-off for these calls is given here.
# Assays:
# [1] = target: T1, P2Y purinoceptor 2 (Homo sapiens, UniProt P41231); assay: Agonist activity at human P2Y2; assay type: functional
# [2] = target: T1, P2Y purinoceptor 2; assay: Agonist activity at human recombinant P2Y2 receptor expressed in human 1321N1 cells assessed as [3H]inositol phosphate production at 10 uM after 30 mins by scintillation proximity assay; assay type: functional, cell-based
# [3] = target: T2, P2Y purinoceptor 4 (Homo sapiens, UniProt P51582); assay: Agonist activity at human recombinant P2Y4 receptor expressed in human 1321N1 cells assessed as [3H]inositol phosphate production at 10 uM after 30 mins by scintillation proximity assay; assay type: functional, cell-based
# T2 sequence (P51582 whole entry): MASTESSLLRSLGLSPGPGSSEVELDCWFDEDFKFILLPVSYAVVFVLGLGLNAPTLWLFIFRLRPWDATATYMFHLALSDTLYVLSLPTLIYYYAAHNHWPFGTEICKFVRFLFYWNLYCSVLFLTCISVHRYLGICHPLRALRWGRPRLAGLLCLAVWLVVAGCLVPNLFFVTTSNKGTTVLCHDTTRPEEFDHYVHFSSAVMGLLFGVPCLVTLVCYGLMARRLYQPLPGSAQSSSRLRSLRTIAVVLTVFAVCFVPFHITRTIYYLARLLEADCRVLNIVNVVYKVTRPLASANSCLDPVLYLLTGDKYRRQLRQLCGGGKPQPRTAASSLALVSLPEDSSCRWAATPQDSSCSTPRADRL
# [4] = target: T3, P2Y purinoceptor 6 (Homo sapiens, UniProt Q15077); assay: Agonist activity at human recombinant P2Y6 receptor expressed in human 1321N1 cells assessed as [3H]inositol phosphate production at 10 uM after 30 mins by scintillation proximity assay; assay type: functional, cell-based
# T3 sequence (Q15077 whole entry): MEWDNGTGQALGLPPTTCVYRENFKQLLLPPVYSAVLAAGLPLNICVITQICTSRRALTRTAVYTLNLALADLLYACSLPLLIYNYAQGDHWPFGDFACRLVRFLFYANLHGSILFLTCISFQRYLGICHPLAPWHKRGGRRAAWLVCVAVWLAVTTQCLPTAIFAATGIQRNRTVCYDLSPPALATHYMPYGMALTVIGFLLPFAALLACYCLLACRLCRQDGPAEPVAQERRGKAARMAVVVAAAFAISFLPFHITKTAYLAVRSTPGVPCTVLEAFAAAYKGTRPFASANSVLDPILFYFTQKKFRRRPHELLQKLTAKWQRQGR
# [5] = target: T1, P2Y purinoceptor 2; assay: Agonist activity at human recombinant P2Y2 receptor expressed in human 1321N1 cells assessed as [3H]inositol phosphate production after 30 mins by scintillation proximity assay; assay type: functional, cell-based
# Method in brief: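 Stable 1321N1 human astrocytoma lines expressing human P2Y2, P2Y4 or P2Y6 were seeded at 20,000 cells/well two days ahead. Cells were then challenged with agonist in HEPES pH 7.3/HBSS containing LiCl for 30 min at 37°C. The reaction was stopped with ice-cold 50 mM formic acid and [3H]inositol phosphates were read by SPA.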
# [6] = target: T2, P2Y purinoceptor 4; assay: Agonist activity at human recombinant P2Y4 receptor expressed in human 1321N1 cells assessed as [3H]inositol phosphate production after 30 mins by scintillation proximity assay; assay type: functional, cell-based
# Method in brief: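 Stable 1321N1 human astrocytoma lines expressing human P2Y2, P2Y4 or P2Y6 were seeded at 20,000 cells/well two days ahead. They were labelled for 16 h with 1.0 μCi myo-[3H]inositol in serum-free, inositol-free DMEM. Cells were then challenged with agonist in HEPES pH 7.3/HBSS containing LiCl for 30 min at 37°C. The reaction was stopped with ice-cold 50 mM formic acid and [3H]inositol phosphates were read by SPA.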
# [7] = target: T3, P2Y purinoceptor 6; assay: Agonist activity at human recombinant P2Y6 receptor expressed in human 1321N1 cells assessed as [3H]inositol phosphate production after 30 mins by scintillation proximity assay; assay type: functional, cell-based
# Method in brief: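 1321N1 astrocytoma cells stably expressing human P2Y6, seeded 2 days ahead and labelled 16 h with myo-[3H]inositol in serum-free inositol-free DMEM. Agonist added as five-fold concentrate in HEPES pH 7.3/HBSS with 50 mM LiCl, 30 min at 37°C. Stopped with ice-cold 50 mM formic acid. EC50 from four-parameter logistic fit; triplicates, three to six experiments; UDP reference curve.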
# [8] = target: T1, P2Y purinoceptor 2; assay: Ratio of EC50 for human recombinant P2Y2 receptor expressed in human 1321N1 cells to EC50 for human recombinant P2Y4 receptor expressed in human 1321N1 cells; assay type: cell-based
# [9] = tested on: 1321-N1; assay: Ratio of EC50 for human recombinant P2Y6 receptor expressed in human 1321N1 cells to EC50 for human recombinant P2Y4 receptor expressed in human 1321N1 cells; assay type: cell-based
# [10] = Ratio of EC50 for P2Y4 to EC50 for P2Y2
# [11] = Ratio of EC50 for P2Y6 to EC50 for P2Y2
# [12] = tested on: Oocyte; assay: Ratio of EC50 for rat P2Y2 expressed in Xenopus oocytes to EC50 for rat P2Y4 expressed in Xenopus oocytes; assay type: cell-based
# T1 sequence (P41231 whole entry): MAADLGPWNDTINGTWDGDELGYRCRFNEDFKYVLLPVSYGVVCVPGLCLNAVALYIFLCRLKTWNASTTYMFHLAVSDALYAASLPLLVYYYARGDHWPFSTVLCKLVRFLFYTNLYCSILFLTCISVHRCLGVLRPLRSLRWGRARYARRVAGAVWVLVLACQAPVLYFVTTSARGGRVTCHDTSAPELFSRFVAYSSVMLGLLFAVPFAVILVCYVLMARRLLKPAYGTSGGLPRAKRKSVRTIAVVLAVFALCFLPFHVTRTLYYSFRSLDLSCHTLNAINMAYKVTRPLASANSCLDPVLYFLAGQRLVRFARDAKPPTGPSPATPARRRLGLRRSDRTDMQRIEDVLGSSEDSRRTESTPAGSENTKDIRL
SMILES,Activity [4],EC50 [5],EC50 [6],EC50 [7],also measured
[N-]=[N+]=N[C@@H]1[C@H](O)[C@@H](COP(=O)(O)OP(=O)(O)OP(=O)(O)O)O[C@H]1n1ccc(=O)[nH]c1=O,,,,,EC50 [1]: 5000 nM
O=c1ccn([C@@H]2O[C@H](COP(=O)(O)OP(=O)(O)C(Cl)(Cl)P(=O)(O)OP(=O)(O)O[C@H]3O[C@H](CO)[C@@H](O)[C@H](O)[C@H]3O)[C@@H](O)[C@H]2O)c(=O)[nH]1,inactive,,,,Activity [2]: < 50%; Activity [3]: inactive
O=c1ccn([C@@H]2O[C@H](COP(=O)(O)OP(=O)(O)OP(=O)(O)OP(=O)(O)O[C@H]3O[C@H](CO)[C@@H](F)[C@H](O)[C@H]3O)[C@@H](O)[C@H]2O)c(=O)[nH]1,,620 nM,220 nM,1640 nM,
CC(C)(C)ONc1ccn([C@@H]2O[C@H](COP(=O)(O)OP(=O)(O)OP(=O)(O)O)[C@@H](O)[C@H]2O)c(=O)n1,,1500 nM,2110 nM,,
O=c1ccn([C@@H]2O[C@H](COP(=O)(O)OP(=O)(O)OP(=O)(O)O)[C@@H](O)[C@H]2O)c(=O)[nH]1 [URIDINE TRIPHOSPHATE],,55 nM,80 nM,,
O=c1ccn([C@@H]2O[C@H](COP(=O)(O)OP(=O)(O)OP(=O)(O)OP(=O)(O)Oc3ccccc3)[C@@H](O)[C@H]2O)c(=O)[nH]1,inactive,2760 nM,,,Activity [3]: inactive
O=c1ccn([C@@H]2O[C@H](COP(=O)(O)OP(=O)(O)OP(=O)(O)OP(=O)(O)O[C@H]3O[C@H](CO)[C@@H](O)[C@H](O)[C@@H]3O)[C@@H](O)[C@H]2O)c(=O)[nH]1,,3720 nM,4480 nM,12100 nM,
O=c1[nH]/c(=N\OCCc2ccccc2)ccn1[C@@H]1O[C@H](COP(=O)(O)OP(=O)(O)OP(=O)(O)O)[C@@H](O)[C@H]1O,,,,,Ratio EC50 [8]: 16; Ratio EC50 [9]: 17
CONc1ccn([C@@H]2O[C@H](COP(=O)(O)OP(=O)(O)OP(=O)(O)OP(=O)(O)O[C@H]3O[C@H](CO)[C@@H](O)[C@H](F)[C@H]3O)[C@@H](O)[C@H]2O)c(=O)n1,,500 nM,310 nM,1440 nM,
CC(=O)N[C@H]1[C@@H](OP(=O)(O)OP(=O)(O)OP(=O)(O)OP(=O)(O)OC[C@H]2O[C@@H](n3ccc(=O)[nH]c3=O)[C@H](O)[C@@H]2O)O[C@H](CO)[C@@H](O)[C@@H]1O,,1890 nM,910 nM,5460 nM,
O=c1ccn([C@@H]2O[C@H](COP(=O)(O)OP(=O)(O)OP(=O)(O)OP(=O)(O)O[C@H]3O[C@H](CO)[C@@H](O)[C@H](F)[C@H]3O)[C@@H](O)[C@H]2O)c(=O)[nH]1,,710 nM,62 nM,950 nM,Ratio EC50 [8]: 11.5; Ratio EC50 [9]: 15.3
O=C(O)[C@H]1O[C@H](OP(=O)(O)OP(=O)(O)OP(=O)(O)OP(=O)(O)OC[C@H]2O[C@@H](n3ccc(=O)[nH]c3=O)[C@H](O)[C@@H]2O)[C@H](O)[C@@H](O)[C@@H]1O,,490 nM,227 nM,1650 nM,
O=c1ccn([C@@H]2O[C@H](COP(=O)(O)OP(=O)(O)OP(=O)(O)OP(=O)(O)O)[C@@H](O)[C@H]2O)c(=O)[nH]1,,3900 nM,7300 nM,,
COc1ccc(OP(=O)(O)OP(=O)(O)OP(=O)(O)OP(=O)(O)OC[C@H]2O[C@@H](n3ccc(=O)[nH]c3=O)[C@H](O)[C@@H]2O)cc1,< 50%,,,,Activity [2]: < 50%; Activity [3]: < 50%
O=c1ccn([C@@H]2O[C@H](COP(=O)(O)OP(=O)(O)OP(=O)(O)OP(=O)(O)Oc3cccc([N+](=O)[O-])c3)[C@@H](O)[C@H]2O)c(=O)[nH]1,< 50%,3330 nM,2540 nM,,
O=c1ccn([C@@H]2O[C@H](COP(=O)(O)OP(=O)(O)OP(=O)(O)OP(=O)(O)O[C@H]3O[C@H](CO)[C@@H](O)[C@H](O)[C@H]3F)[C@@H](O)[C@H]2O)c(=O)[nH]1,< 50%,,,,Activity [2]: < 50%; Activity [3]: < 50%

SMILES,Activity [4],EC50 [5],EC50 [6],EC50 [7],also measured
O=c1nc(NOCCCc2ccccc2)ccn1[C@@H]1O[C@H](COP(=O)(O)OP(=O)(O)OP(=O)(O)O)[C@@H](O)[C@H]1O,,640 nM,23 nM,740 nM,
O=c1ccn([C@@H]2O[C@H](COP(=O)(O)OP(=O)(O)OP(=O)(O)OP(=O)(O)O[C@H]3O[C@H](CO)[C@@H](O)[C@@H](O)[C@H]3O)[C@@H](O)[C@H]2O)c(=O)[nH]1,,770 nM,183 nM,1170 nM,
CC(C)(C)O/N=c1/ccn([C@@H]2O[C@H](COP(=O)(O)OP(=O)(O)OP(=O)(O)O)[C@@H](O)[C@H]2O)c(=O)[nH]1,< 50%,,,,
O=c1ccn([C@@H]2O[C@H](COP(=O)(O)OP(=O)(O)OP(=O)(O)OP(=O)(O)O[C@H]3O[C@H](CO)[C@@H](O)[C@H](O)[C@H]3O)[C@@H](O)[C@H]2O)c(=O)[nH]1,,,,,Ratio EC50 [10]: 7; Ratio EC50 [11]: 26
O=c1[nH]/c(=N\OCCCc2ccccc2)ccn1[C@@H]1O[C@H](COP(=O)(O)OP(=O)(O)OP(=O)(O)O)[C@@H](O)[C@H]1O,,,,,Ratio EC50 [8]: 28; Ratio EC50 [9]: 32
O=c1ccn([C@@H]2O[C@H](COP(=O)(O)OP(=O)(O)OP(=O)(O)OP(=O)(O)Oc3ccc([N+](=O)[O-])cc3)[C@@H](O)[C@H]2O)c(=O)[nH]1,< 50%,4850 nM,,,Activity [3]: < 50%
O=P(O)(O)OP(=O)(O)OP(=O)(O)OC[C@H]1O[C@@H](n2cnc3c(O)ncnc32)[C@H](O)[C@@H]1O,,,,,Ratio EC50 [12]: 13
O=c1[nH]/c(=N\OCc2ccccc2)ccn1[C@@H]1O[C@H](COP(=O)(O)OP(=O)(O)OP(=O)(O)OP(=O)(O)O[C@H]2O[C@H](CO)[C@@H](O)[C@H](F)[C@H]2O)[C@@H](O)[C@H]1O,,2640 nM,670 nM,7510 nM,
O=c1ccn([C@@H]2O[C@H](COP(=O)(O)OP(=O)(O)OP(=O)(O)OP(=O)(O)O[C@H]3O[C@H](CO)[C@H](O)[C@H](O)[C@H]3O)[C@@H](O)[C@H]2O)c(=O)[nH]1,,940 nM,,,
O=c1ccn([C@@H]2O[C@H](COP(=O)(O)OP(=O)(O)C(Cl)(Cl)P(=O)(O)O)[C@@H](O)[C@H]2O)c(=S)[nH]1,inactive,,,,Activity [3]: inactive
O=c1ccn([C@@H]2O[C@H](COP(=O)(O)OP(=O)(O)OP(=O)(O)OP(=O)(O)O[C@H]3OC[C@@H](O)[C@H](O)[C@H]3O)[C@@H](O)[C@H]2O)c(=O)[nH]1,,2770 nM,620 nM,4900 nM,
O=c1ccn([C@@H]2O[C@H](COP(=O)(O)OP(=O)(O)C(Cl)(Cl)P(=O)(O)O)[C@@H](O)[C@H]2O)c(=O)[nH]1,< 50%,9600 nM,,,Activity [3]: inactive
O=c1ccn([C@@H]2O[C@H](COP(=O)(O)OP(=O)(O)OP(=O)(O)OP(=O)(O)Oc3ccc(Cl)cc3)[C@@H](O)[C@H]2O)c(=O)[nH]1,,6600 nM,,,
O=c1ccn([C@@H]2O[C@H](COP(=O)(O)OP(=O)(O)OP(=O)(O)OP(=O)(O)Oc3cccc(Cl)c3)[C@@H](O)[C@H]2O)c(=O)[nH]1,,840 nM,,3690 nM,Activity [3]: inactive
COc1cccc(OP(=O)(O)OP(=O)(O)OP(=O)(O)OP(=O)(O)OC[C@H]2O[C@@H](n3ccc(=O)[nH]c3=O)[C@H](O)[C@@H]2O)c1,< 50%,,,,Activity [2]: < 50%; Activity [3]: inactive
